In brackets after ≈: the same amount, converted by molar mass.
How the values were obtained:
[1] = system: Bacillus subtilis; test: Antibacterial activity against penicillin-susceptible Bacillus subtilis ATCC 9372 assessed as bacterial growth inhibition incubated for 24 hrs by CLSI protocol based broth microdilution method; format: functional
[2] = system: Bacillus pumilus; test: Antibacterial activity against penicillin-susceptible Bacillus pumilus CMCC 63202 assessed as bacterial growth inhibition by broth dilution method; format: functional; conditions: time 24 hrs
Outline: (§1)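 Broth microdilution in Mueller Hinton broth. A 0.5 McFarland suspension was diluted tenfold, giving an inoculum of 1.5 × 10⁷ cfu/mL. This was added to 2-fold serial compound dilutions from […]. Plates were incubated aerobically at 37 °C for 24 h. MIC was the lowest concentration with no visible turbidity.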

[3] = system: Staphylococcus aureus; test: Antibacterial activity against erythromycin-susceptible Staphylococcus aureus ATCC 25923 assessed as bacterial growth inhibition incubated for 24 hrs by CLSI protocol based broth microdilution method; format: functional
[4] = system: Streptococcus pyogenes; test: Antibacterial activity against erythromycin-susceptible Streptococcus pyogenes clinical isolate 1 assessed as bacterial growth inhibition incubated for 24 hrs by CLSI protocol based broth microdilution method; format: functional
[5] = system: Pseudomonas aeruginosa; test: Antibacterial activity against penicillin-susceptible Pseudomonas aeruginosa ATCC27853 assessed as bacterial growth inhibition incubated for 24 hrs by CLSI protocol based broth microdilution method; format: functional
[6] = system: Escherichia coli; test: Antibacterial activity against penicillin-susceptible Escherichia coli ATCC 25922 assessed as inhibition of bacterial growth measured by broth microdilution method; format: functional; conditions: time 24 hrs; outline: as §1
[7] = system: Staphylococcus aureus; test: Antibacterial activity against methicillin-resistant Staphylococcus aureus ATCC 43300 assessed as inhibition of bacterial growth by broth microdilution method; format: functional; conditions: time 24 hrs
Outline: (§2)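 Broth microdilution MIC. A 0.5 McFarland suspension was diluted 10-fold and added at 1.5 × 10⁷ cfu/mL to 2-fold dilutions (0.125–64) in Mueller Hinton broth. Incubated aerobically 24 h at 37 °C. MIC was the lowest concentration with no visible turbidity.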

[8] = system: Staphylococcus aureus; test: Antibacterial activity against penicillin-resistant Staphylococcus aureus assessed as inhibition of bacterial growth measured by broth microdilution method; format: functional; conditions: time 24 hrs; outline: as §2
[9] = system: Staphylococcus aureus; test: Antibacterial activity against Staphylococcus aureus assessed as inhibition of bacterial growth measured by broth microdilution method; format: functional; conditions: time 24 hrs; outline: as §1
[10] = system: Staphylococcus epidermidis; test: Antibacterial activity against penicillin-resistant Staphylococcus epidermidis assessed as inhibition of bacterial growth measured by broth microdilution method; format: functional; conditions: time 24 hrs
[11] = system: Streptococcus pyogenes; test: Antibacterial activity against erythromycin-resistant Streptococcus pyogenes 2 assessed as bacterial growth inhibition incubated for 24 hrs by CLSI protocol based broth microdilution method; format: functional
[12] = system: Enterococcus faecium; test: Antibacterial activity against vancomycin-susceptible Enterococcus faecium ATCC19434 assessed as bacterial growth inhibition incubated for 24 hrs by CLSI protocol based broth microdilution method; conditions: ATCC19434, 24 h
[13] = system: Staphylococcus aureus; test: Bactericidal activity against penicillin-resistant Staphylococcus aureus measured after 24 hrs by CLSI protocol based method; format: functional
Outline: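 MBC after broth microdilution. After 24 h, aliquots from clear wells were plated on tryptic soy agar and incubated aerobically 24 h at 37 °C. MBC was the lowest concentration giving no colonies.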

[14] = system: Bacillus subtilis; test: Bactericidal activity against penicillin-susceptible Bacillus subtilis ATCC 9372 measured after 24 hrs by CLSI protocol based method; format: functional
Outline: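 MBC followed on from the 24 h broth microdilution MIC plates. Aliquots from clear wells were spread on tryptic soy agar and incubated aerobically at 37 °C for 24 h. MBC was the minimum concentration giving no colonies.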

[15] = system: Enterococcus faecalis; test: Antibacterial activity against vancomycin-susceptible Enterococcus faecalis ATCC 29212 assessed as bacterial growth inhibition incubated for 24 hrs by CLSI protocol based broth microdilution method; format: functional
[16] = system: Enterococcus faecalis; test: Antibacterial activity against vancomycin-resistant Enterococcus faecalis ATCC 51299 assessed as bacterial growth inhibition incubated for 24 hrs by CLSI protocol based broth microdilution method; format: functional
[17] = system: Enterococcus faecium; test: Antibacterial activity against vancomycin-resistant Enterococcus faecium ATCC 51559 assessed as bacterial growth inhibition incubated for 24 hrs by CLSI protocol based broth microdilution method; conditions: ATCC 51559, 24 h

Compound	MIC [1] [µg/mL]	MIC [2] [µg/mL]	MIC [3] [µg/mL]	MIC [4] [µg/mL]	MIC [5] [µg/mL]	MIC [6] [µg/mL]	MIC [7] [µg/mL]	MIC [8] [µg/mL]	MIC [9] [µg/mL]	MIC [10] [µg/mL]	MIC [11] [µg/mL]	MIC [12] [µg/mL]	MBC [13] [µg/mL]	MBC [14] [µg/mL]	MIC [15] [µg/mL]	MIC [16] [µg/mL]	MIC [17] [µg/mL]
COc1ccccc1/C=C/c1c2ccccc2[n+](C)c2ccccc12.[I-]	1	2	0.25	0.25	> 64	> 64	4	16	1	8	0.5						
C[n+]1c2ccccc2c(-c2cccc([N+](=O)[O-])c2)c2ccccc21.[I-]	64	> 64	16	16	> 64	> 64	64	> 64	32	> 64	64						
CN[C@H](CC(C)C)C(=O)N[C@H]1C(=O)N[C@@H](CC(N)=O)C(=O)N[C@H]2C(=O)N[C@H]3C(=O)N[C@H](C(=O)N[C@H](C(=O)O)c4cc(O)cc(O)c4-c4cc3ccc4O)[C@H](O)c3ccc(c(Cl)c3)Oc3cc2cc(c3O[C@@H]2O[C@H](CO)[C@@H](O)[C@H](O)[C@H]2O[C@H]2C[C@](C)(N)[C@H](O)[C@H](C)O2)Oc2ccc(cc2Cl)[C@H]1O [VANCOMYCIN]	0.5 (≈ 0.345 µM)	2 (≈ 1.38 µM)		0.25 (≈ 0.173 µM)	> 64	> 64					1 (≈ 0.69 µM)	2 (≈ 1.38 µM)					
Cc1cccc(-c2c3ccccc3[n+](C)c3ccccc23)c1.[I-]	8	16	1	4	> 64	> 64	64	> 64	4	> 64	16						
CCCc1ccc(-c2c3ccccc3[n+](C)c3ccccc23)cc1.[I-]	1	2	0.25	1	> 64	> 64	4	16	0.25	8	4						
CC(=O)NC[C@H]1CN(c2ccc(N3CCOCC3)c(F)c2)C(=O)O1 [LINEZOLID]	0.5 (≈ 1.48 µM)	2 (≈ 5.93 µM)		1 (≈ 2.96 µM)	> 64	> 64				4 (≈ 11.9 µM)	1 (≈ 2.96 µM)		16 (≈ 47.4 µM)	64 (≈ 190 µM)			
CCCCc1ccc(-c2c3ccccc3[n+](C)c3ccccc23)cc1.[I-]	0.5	1	0.03	1	> 64	64	2	8	< 0.125	2	2	4			4	4	2
C[n+]1c2ccccc2c(-c2ccccc2)c2ccccc21.[I-]	16	32	2	8	> 64	> 64	> 64	> 64	8	> 64	32						
C[n+]1c2ccccc2c(-c2ccc(C(F)(F)F)cc2)c2ccccc21.[I-]	4	16	1	1	> 64	> 64	4	64	2	32	2						
C[n+]1c2ccccc2c(/C=C/c2ccc(Br)cc2)c2ccccc21.[I-]	1	1	0.5	0.25	> 64	64	2	4	1	2	0.5						

From ChEMBL document CHEMBL4837210 (Eur J Med Chem, 2021)
